Key:
[1] = (§1) Bovine sGC stimulation measured as relative enzyme activity (percentage of DEA/NO response for the compound to compound 3); type: functional
Procedure, shortened: (§2)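 Baculovirus-expressed bovine sGC from Sf21 cells, partially purified on Mono-Q. Compound at 1 µM single concentration in Tris buffer pH 7.4 with 5 mM MgCl2, IBMX and GTP; sGC submaximally stimulated with 300 nM DEA/NO, 10 min at room temperature. cGMP by competitive enzyme immunoassay, duplicate, at least n = 2; expressed as % of DEA/NO response, then ratio to benzydamine.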

Homo sapiens [2] = species on record: Homo sapiens; experiment: Percent inhibition of collagen-induced platelet aggregation at 100 uM concentration; type: functional
Homo sapiens [3] = species on record: Homo sapiens; experiment: Concentration required to inhibit collagen-induced platelet aggregation by 50%; type: functional
Procedure, shortened: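 Washed human platelets, prepared from citrated blood with PGI2 and normalized to 250 000 cells/µL in calcium-free Tyrode's buffer pH 7.4. Compound (DMSO ≤0.1% final) added 1 min before an EC50 dose of collagen. Light-transmittance aggregometry at 37 °C, response read 3 min after collagen and normalized to collagen control. IC50 from dose-response curves, mean ± SEM, at least 2 experiments.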

[4] = Cmax was determined after oral dosing of 5 mg/kg in rat; type: ADME, organism-based; design: dose 5 mg/kg, route oral; settings: in vivo
Procedure, shortened: (§3)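 Male Sprague-Dawley rats given 5 mg/kg in PBS orally (iv arm also run). Blood taken predose and at 0.5, 1, 2, 3, 4, 6, 10 and 24 h after oral dosing. Serum extracted into diethyl ether and analysed by reversed-phase C18 HPLC.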

[5] = Activation of bovine sGC Enzyme (soluble Guanylate Cyclase) in Sf21 cells infected with baculo virus in the presence of 30 nM of PAPA/NO; type: cell-based
Procedure, shortened: (§4)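 Bovine sGC expressed in Sf21 cells (baculovirus, 2.5 µg/mL hemin, 27 °C, 48 h), partially purified by Mono-Q anion exchange. Reaction in Tris buffer pH 7.4 with 5 mM MgCl2, 120 µg/mL enzyme, IBMX and GTP, stimulated by 30 nM PAPA/NO, room temperature, 10 min. cGMP read by competitive enzyme immunoassay. EC50 from nonlinear regression, mean ± SEM of at least 3 independent experiments.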

[6] = Bioavailability in rat after (dose 5 mg/kg p.o.); type: ADME, organism-based; settings: in vivo, po; procedure, shortened: as §3
Rattus norvegicus [7] = experiment: Area under curve (AUC) was determined after oral dosing of 5 mg/kg in rat; type: ADME, organism-based; design: dose 5 mg/kg, route oral; settings: in vivo; procedure, shortened: as §3
Rattus norvegicus [8] = experiment: (§5) Compound was evaluated for pharmacokinetic parameter was determined after oral dosing of 2 mg/kg in rat; type: ADME, organism-based; design: dose 2 mg/kg, route oral; settings: in vivo
Procedure, shortened: (§6)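 Male Sprague-Dawley rats, cassette-dosed at 2 mg/kg in PBS orally (iv arm also run). Serum extracted into diethyl ether and analysed by reversed-phase C18 HPLC.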

[9] = as §5; type: ADME, organism-based; design: dose 2 mg/kg, route oral; settings: in vivo; procedure, shortened: as §6
[10] = Bioavailability in rat after (dose 2 mg/kg p.o.); type: ADME, organism-based; settings: in vivo, po; procedure, shortened: as §6
Homo sapiens [11] = species on record: Homo sapiens; experiment: Percent inhibition of collagen-induced platelet aggregation by 50% at a concentration of 100 uM; type: functional
[12] = as §1; procedure, shortened: as §2
Homo sapiens [13] = species on record: Homo sapiens; experiment: Percent inhibition of collagen-induced platelet aggregation at 50 uM concentration; type: functional
[14] = Activation of sGC Enzyme (soluble Guanylate Cyclase) in Sf21 cells infected with baculo virus in the presence of 30 nM of PAPA/NO; type: functional, cell-based; procedure, shortened: as §4

Row | REA [1] | SMILES | further results
1 | 0.66 | CC(C)n1nc(OCCCN(C)C)c2ccccc21 | 
2 | 0.68 | CN(C)CCCCc1cc(-c2ccccc2)[nH]n1 | 
3 | 1.22 | CCCN(CCC)C(=O)c1cc(OCCCN(C)C)nn1Cc1ccccc1 | inhibition at 100 µM (Homo sapiens [2]): 35%
4 | 0.84 | CN(C)CCCOc1cc(C(=O)N2CCOCC2)n(Cc2ccccc2)n1 | inhibition at 100 µM (Homo sapiens [2]): 90%
5 | 0.82 | CC(=O)n1nc(OCCCN(C)C)c2ccccc21 | 
6 | 1.07 | CN(C)CCCOc1nn(S(C)(=O)=O)c2ccccc12 | IC50 (Homo sapiens [3]): 21.6 µM
7 | 1.01 | CN(C)CCCOc1cc(C(=O)O)n(Cc2ccccc2)n1 | 
8 | 0.33 | CN(C)CCOc1nn(Cc2ccccc2)c2ccccc12 | 
9 | 1.28 | CN(C)CCCOc1cc(-c2ccccc2)n(-c2ccccc2)n1 | Cmax [4]: 1.4 ng/mL; IC50 (Homo sapiens [3]): 2.84 µM; EC50 [5]: 0.58 µM; bioavailability [6]: < 2%; AUC (Rattus norvegicus [7]): 3.3 ng·h/mL
10 | 1.49 | CN(C)CCCOc1cc(-c2ccccc2)[nH]n1 | EC50 [5]: 0.72 µM; inhibition at 100 µM (Homo sapiens [2]): 19%
11 | 1.1 | COc1ccc(NC(=O)c2cc(OCCCN(C)C)nn2Cc2ccccc2)cc1 | EC50 [5]: 5.49 µM; AUC (Rattus norvegicus [7]): 61.1 ng·h/mL
12 | 0.79 | CN(C)CCCCOc1nn(Cc2ccccc2)c2ccccc12 | IC50 (Homo sapiens [3]): 7.62 µM
13 | 1.17 | CN(C)CCCOc1[nH]ncc1-c1ccccc1 | IC50 (Homo sapiens [3]): 12 µM
14 | 0.66 | CN(C)CCCNc1cc(-c2ccccc2)[nH]n1 | 
15 | 0.84 | CN(C)CCCOc1nn(CCc2ccccc2)c2ccccc12 | 
16 | 0.85 | c1ccc(-c2cc(OCCCN3CCCC3)n[nH]2)cc1 | 
17 | 1 | CN(C)CCCOc1nn(Cc2ccccc2)c2ccccc12 [BENZYDAMINE] | IC50 (Homo sapiens [3]): 6.67 µM; EC50 [5]: 1.02 µM
18 | 1.16 | CN(C)CCCOc1nn(-c2ccccc2)c2ccccc12 | IC50 (Homo sapiens [3]): 2.46 µM; AUC (Rattus norvegicus [8]): 7.9 ng·h/mL; Cmax [9]: 3.2 ng/mL; bioavailability [10]: 2%
19 | 1.13 | CN(C)CCCOc1cc(C(F)(F)F)[nH]n1 | inhibition at 100 µM (Homo sapiens [2]): 8%
20 | 0.73 | CN(C)CCCOc1ccn(Cc2ccccc2)n1 | 
21 | 1.04 | CN(C)CCCOc1nn(C(=O)c2ccccc2)c2ccccc12 | IC50 (Homo sapiens [3]): 8.57 µM

Row | REA [1] | SMILES | further results
22 | 1.22 | CN(C)CCCOc1cc(C(=O)NCc2ccccc2)n(Cc2ccccc2)n1 | inhibition at 100 µM (Homo sapiens [2]): 25%
23 | 0.42 | CCN(CC)CCCOc1cc(-c2ccccc2)[nH]n1 | 
24 | 1.15 | CN(C)CCCOc1cc(-c2ccncc2)[nH]n1 | inhibition at 100 µM (Homo sapiens [2]): 0%
25 | 0.56 | CN(C)CCCCCOc1nn(Cc2ccccc2)c2ccccc12 | 
26 | 0.71 | CN(C)CCCOc1ccn(-c2ccccc2)n1 | inhibition at 100 µM (Homo sapiens [11]): 3%
27 | 0.93 | CN(C)CCCOc1cc(C(=O)N(C)C)n(Cc2ccccc2)n1 | inhibition at 100 µM (Homo sapiens [2]): 4%
28 | 0.95 | CNC(=O)c1cc(OCCCN(C)C)nn1Cc1ccccc1 | 
29 | 0.48 | NCCCOc1nn(Cc2ccccc2)c2ccccc12 | 
30 | 1.1 | COc1cc(-c2cc(OCCCN(C)C)[nH]n2)cc(OC)c1OC | IC50 (Homo sapiens [3]): 41.1 µM
31 | 0.72 | CN(C)CCCOc1cc(-c2ccccc2)nn1Cc1ccccc1 | 
32 | 0.61 | CN1CCCC(COc2cc(-c3ccccc3)[nH]n2)C1 (centres undefined) | 
33 | 1.08 | CN(C)CCCOc1cc(-c2ccccc2)n(Cc2ccccc2)n1 | IC50 (Homo sapiens [3]): 2.37 µM; EC50 [5]: 0.44 µM; AUC (Rattus norvegicus [8]): 15.5 ng·h/mL; Cmax [9]: 3.1 ng/mL; bioavailability [10]: 2%
34 | 0.78 | CN(C)CCCOc1nn(C(=O)N(C)C)c2ccccc12 | 
35 | 0.69 | Nc1ncccc1COc1cc(-c2ccccc2)[nH]n1 | 
36 | 0.79 | CN(C)CCCOc1nn(CCCN(C)C)c2ccccc12 | 
37 | 1.54 | CN(C)CCCOc1cc(Cc2ccccc2)n[nH]1 | IC50 (Homo sapiens [3]): 49.2 µM; EC50 [5]: 0.165 µM
38 | 0.62 | CC(COc1nn(Cc2ccccc2)c2ccccc12)CN(C)C (centres undefined) | IC50 (Homo sapiens [3]): 4.18 µM
39 |  | CN(C)CCCOc1[nH]nc2ccccc12 | REA [12]: 1.93; inhibition at 50 µM (Homo sapiens [13]): 50%
40 | 0.53 | Nc1cc(COc2cc(-c3ccccc3)[nH]n2)ccn1 | 
41 |  | OCc1ccc(-c2nn(Cc3ccccc3)c3ccccc23)o1 | EC50 [14]: 4.11 µM
42 | 1.31 | CN(C)CCCOc1cc(-c2ccoc2)[nH]n1 | IC50 (Homo sapiens [3]): 99 µM
